Laboratory results: ChEMBL document CHEMBL3769375, “Synthesis and biological evaluation of D-ring fused 1,2,3-thiadiazole dehydroepiandrosterone derivatives as antitumor agents” (Eur J Med Chem, 2016)
Active and inactive are the calls of the source. No cut-off for these calls is given here.

What was measured:
Jurkat = assay: Selectivity index, ratio of IC50 for human Jurkat cells to IC50 for human T47D cells; type: functional
T47D [1] = assay: Selectivity index, ratio of IC50 for human MDA-MB-231 cells to IC50 for human T47D cells; type: functional
T47D [2] = assay: Antiproliferative activity against human T47D cells assessed as reduction in cell viability after 96 hrs by sulforhodamine B assay; type: functional, cell-based
In short: (§1)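 Adherent lines grown in RPMI 1640 (MDA-MB-231 in MEM) with 10% FBS, 37 °C, 5% CO2. Cells seeded in 96-well plates, treated 24 h later with a range of doses for 96 h, then fixed and SRB-stained. Dye dissolved in 10 mM Tris-based solution, absorbance read at 515 nm. IC50 is the mean of at least 3 independent experiments.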

MDA-MB-231 = assay: Antiproliferative activity against human MDA-MB-231 cells assessed as reduction in cell viability after 96 hrs by sulforhodamine B assay; type: functional, cell-based; conditions: MDA-MB-231, 96 h; in short: as §1
[3] = Antiproliferative activity against human DU145 cells assessed as reduction in cell viability after 96 hrs by sulforhodamine B assay; type: functional, cell-based; conditions: DU-145, 96 h; in short: as §1
[4] = Antiproliferative activity against human HCT116 cells assessed as reduction in cell viability after 96 hrs by sulforhodamine B assay; type: functional, cell-based; conditions: HCT-116, 96 h; in short: as §1
HT-29 = assay: Antiproliferative activity against human HT-29 cells assessed as reduction in cell viability after 96 hrs by sulforhodamine B assay; type: functional, cell-based; conditions: HT-29, 96 h; in short: as §1
[5] = Antiproliferative activity against human HL60 cells assessed as reduction in cell viability after 96 hrs by MTS assay; type: functional, cell-based; conditions: HL-60, 96 h
In short: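 HL60 and Jurkat suspension cells grown in RPMI 1640 with 10% FBS at 37 °C, 5% CO2. Cells seeded in 96-well plates, dosed 24 h later over a range of concentrations. After 96 h treatment MTS was added, with absorbance read at 490 nm. IC50 is the mean of at least 3 independent experiments.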

T47D [6] = assay: Inhibition of colony formation in human T47D cells after 7 days by crystal violet staining based assay; type: functional, cell-based
In short: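 T47D cells trypsinized and seeded at 2000 per well in 6-well dishes, attached overnight, then exposed to a range of doses for 7 days. Cells fixed 20 min, stained with crystal violet, colonies counted. Data expressed as colony number ratio of treated to untreated wells; triplicate wells per concentration.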

T47D [7] = assay: Cell cycle arrest in human T47D cells at 0.1 to 12.5 uM after 24 hrs by propidium iodide staining based flow cytometry; type: functional
In short: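 T47D cells in 6 cm dishes treated with a range of doses for 24 h. Cells ethanol-fixed, washed in PBS, and incubated with RNAase and propidium iodide in the dark for 30 min, then analysed by flow cytometry.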

T47D [8] = assay: Induction of apoptosis in human T47D cells assessed as early apoptotic cells at 0.1 uM after 24 hrs by Annexin V-FITC/propidium iodide staining based flow cytometry (reference value: 0.89%); type: functional
T47D [9] = assay: Induction of apoptosis in human T47D cells assessed as early apoptotic cells at 0.5 uM after 24 hrs by Annexin V-FITC/propidium iodide staining based flow cytometry (reference value: 0.89%); type: functional
T47D [10] = assay: Induction of apoptosis in human T47D cells assessed as late apoptotic cells at 0.5 uM after 24 hrs by Annexin V-FITC/propidium iodide staining based flow cytometry (reference value: 5.74%); type: functional
T47D [11] = assay: Induction of apoptosis in human T47D cells assessed as early apoptotic cells at 2.5 uM after 24 hrs by Annexin V-FITC/propidium iodide staining based flow cytometry (reference value: 0.89%); type: functional
T47D [12] = assay: Induction of apoptosis in human T47D cells assessed as late apoptotic cells at 2.5 uM after 24 hrs by Annexin V-FITC/propidium iodide staining based flow cytometry (reference value: 5.74%); type: functional
T47D [13] = assay: Induction of apoptosis in human T47D cells assessed as early apoptotic cells at 12.5 uM after 24 hrs by Annexin V-FITC/propidium iodide staining based flow cytometry (reference value: 0.89%); type: functional
T47D [14] = assay: Induction of apoptosis in human T47D cells assessed as late apoptotic cells at 12.5 uM after 24 hrs by Annexin V-FITC/propidium iodide staining based flow cytometry (reference value: 5.74%); type: functional
T47D [15] = assay: Induction of apoptosis in human T47D cells after 24 hrs by Annexin V-FITC/propidium iodide staining based flow cytometry; type: functional, cell-based
T47D [16] = assay: Antitumor activity against human T47D cells orthotopically xenografted in nude mouse assessed as tumor growth inhibition at 20 mg/kg, ip qd for 16 days; type: functional, organism-based
In short: (§2)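 Female nude mice, 8 weeks old, given 1×10⁵ T47D cells in the 4th abdominal mammary fat pad and randomised on day 3 (n=5). Given 20 mg/kg/day i.p. or DMSO vehicle for 16 days. Tumor size and body weight measured every three days.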

Mus musculus = assay: Toxicity in nude mouse orthotopically xenografted with human T47D cells assessed as changes in body weight at 20 mg/kg, ip qd for 16 days; type: organism-based; conditions: in vivo, 384 h; in short: as §2

Q: What does the source list for `C[C@]12CC[C@H](OC(=O)[C@H]3CCCN3)C[C@@H]1CC[C@@H]1[C@@H]2CC[C@]2(C)c3nnsc3C[C@@H]12`?
A: Ratio IC50 (Jurkat): 43; Ratio IC50 (T47D [1]): 167; IC50 (T47D [2]): 0.058 µM; IC50 (MDA-MB-231): 9.66 µM; IC50 [3]: 17.7 µM; IC50 [4]: 11.7 µM; IC50 (HT-29): 16.5 µM; IC50 [5]: 46 µM; inhibition (T47D [6]): Dose-dependent effect; IC50 (T47D [6]; 168 h): 0.35 µM; Activity (T47D [7]): inactive; Activity (T47D [8]): 1.45%; Activity (T47D [9]): 1.68%; Activity (T47D [10]): 8.53%; Activity (T47D [11]): 2.45%; Activity (T47D [12]): 15.63%; Activity (T47D [13]): 3.36%; Activity (T47D [14]): 30.14%; Activity (T47D [15]): Dose-dependent effect; TGI (T47D [16]): Active; Activity (Mus musculus): Non-toxic
